Active and inactive are the calls of the source.
What was measured:
Hep 3B2 [1] = assay: Cell cycle arrest in human Hep3B cells assessed as accumulation at G0/G1 phase after 24 hrs by propidium iodide staining based flow cytometry; format: functional
Summary of the method: (§1)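 Cells were exposed for 24 h to a range of concentrations (625 nM, 2.5 and 10 µM), with DMSO vehicle as control. They were then stained with propidium iodide and analysed by flow cytometry to obtain the percentages of cells in G0/G1, S and G2 phases.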

HepG2 [2] = assay: Cell cycle arrest in human HepG2 cells assessed as accumulation at G0/G1 phase after 24 hrs by propidium iodide staining based flow cytometry; format: functional; summary of the method: as §1
A549 [3] = assay: Cell cycle arrest in human A549 cells assessed as accumulation at G0/G1 phase after 24 hrs by propidium iodide staining based flow cytometry; format: functional; summary of the method: as §1
T47D [4] = assay: Cytotoxicity against human T47D cells assessed as reduction in cell viability after 72 hrs by CCK8 assay; format: functional, cell-based
A549 [5] = assay: Cytotoxicity against human A549 cells assessed as reduction in cell viability after 72 hrs by CCK8 assay; format: functional, cell-based; conditions: A549, 72 h
NCI-H1299 = assay: Cytotoxicity against human NCI-H1299 cells assessed as reduction in cell viability after 72 hrs by CCK8 assay; format: functional, cell-based; conditions: NCI-H1299, 72 h
NCI-H460 [6] = assay: Cell cycle arrest in human NCI-H460 cells assessed as accumulation at G0/G1 phase after 24 hrs by propidium iodide staining based flow cytometry; format: functional; summary of the method: as §1
T47D [7] = assay: Cell cycle arrest in human T47D cells assessed as accumulation at G0/G1 phase after 24 hrs by propidium iodide staining based flow cytometry; format: functional; summary of the method: as §1
MDA-MB-231 [8] = assay: Cell cycle arrest in human MDA-MB-231 cells assessed as accumulation at G0/G1 phase after 24 hrs by propidium iodide staining based flow cytometry; format: functional; summary of the method: as §1
Hep 3B2 [9] = assay: Cytotoxicity against human Hep3B cells assessed as reduction in cell viability after 72 hrs by CCK8 assay
HepG2 [10] = assay: Cytotoxicity against human HepG2 cells assessed as reduction in cell viability after 72 hrs by CCK8 assay; format: functional, cell-based; conditions: HepG2, 72 h
NCI-H460 [11] = assay: Cytotoxicity against human NCI-H460 cells assessed as reduction in cell viability after 72 hrs by CCK8 assay; format: functional, cell-based; conditions: NCI-H460, 72 h
MDA-MB-468 = assay: Cytotoxicity against human MDA-MB-468 cells assessed as reduction in cell viability after 72 hrs by CCK8 assay; format: functional, cell-based; conditions: MDA-MB-468, 72 h
MDA-MB-231 [12] = assay: Cytotoxicity against human MDA-MB-231 cells assessed as reduction in cell viability after 72 hrs by CCK8 assay; format: functional, cell-based; conditions: MDA-MB-231, 72 h
4T1 [13] = assay: Cytotoxicity against mouse 4T1 cells assessed as reduction in cell viability after 72 hrs by CCK8 assay; format: functional, cell-based; conditions: 4T1, 72 h
4T1 [14] = assay: Antitumor activity against mouse Fluc-labeled 4T1 cells implanted in Balb/c mouse assessed as tumor growth inhibition at 130 mg/kg, ip administered daily for 18 days measured after 8 to 25 days by bioluminescence assay relative to control; format: functional; conditions: 4T1, ip, read-out: TGI
4T1 [15] = assay: Antitumor activity against mouse Fluc-labeled 4T1 cells implanted in Balb/c mouse assessed as reduction in tumor weight at 130 mg/kg, ip administered daily for 18 days measured after 8 to 25 days; format: functional, organism-based
Summary of the method: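 Luciferase (Fluc) reporter introduced into 4T1 cells by lentiviral transduction. Cells implanted orthotopically into mammary fat pads of female BALB/c mice aged 6–8 weeks. Once tumours averaged 100 mm3, dosing was daily by IP injection. Bioluminescence imaging was done at days 8 and 25 to reflect viable tumour cell number. Tumour weight was recorded at study end.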

4T1 [16] = assay: Antitumor activity against mouse Fluc-labeled 4T1 cells implanted in Balb/c mouse assessed as tumor growth inhibition at 130 mg/kg, po administered daily via gavage for 18 days by bioluminescence assay relative to control; format: functional; conditions: 4T1, po, 432 h, read-out: TGI

CN(C)C(=O)c1cc2cnc(Nc3ccc(N4CCNCC4)cn3)nc2n1C1CCCC1 [RIBOCICLIB]
68.5%: inhibition in vivo at 130 mg/kg (4T1 [14])
38.9%: inhibition in vivo at 130 mg/kg (4T1 [16])
active: Activity (Hep 3B2 [1]) | Activity (HepG2 [2]) | Activity (A549 [3]) | Activity (NCI-H460 [6]) | Activity (T47D [7]) | Activity (MDA-MB-231 [8]) | Activity (4T1 [15])
> 10 µM: IC50 (A549 [5]) | IC50 (Hep 3B2 [9]) | IC50 (HepG2 [10]) | IC50 (NCI-H460 [11]) | IC50 (MDA-MB-468) | IC50 (MDA-MB-231 [12]) | IC50 (4T1 [13])
6.23 µM: IC50 (T47D [4])
5.46 µM: IC50 (NCI-H1299)
